Source: ChEMBL document CHEMBL1142703, “Novel ligands for the chemokine receptor-3 (CCR3): a receptor-modeling study based on 5D-QSAR” (J Med Chem, 2005)

What follows are compounds tested against T1, C-C chemokine receptor type 3 (Homo sapiens, UniProt P51677) (assay: Inhibition of [125I]eotaxin-1 binding to human chemokine receptor (hCCR3-C1)).
T1 sequence (P51677 whole entry): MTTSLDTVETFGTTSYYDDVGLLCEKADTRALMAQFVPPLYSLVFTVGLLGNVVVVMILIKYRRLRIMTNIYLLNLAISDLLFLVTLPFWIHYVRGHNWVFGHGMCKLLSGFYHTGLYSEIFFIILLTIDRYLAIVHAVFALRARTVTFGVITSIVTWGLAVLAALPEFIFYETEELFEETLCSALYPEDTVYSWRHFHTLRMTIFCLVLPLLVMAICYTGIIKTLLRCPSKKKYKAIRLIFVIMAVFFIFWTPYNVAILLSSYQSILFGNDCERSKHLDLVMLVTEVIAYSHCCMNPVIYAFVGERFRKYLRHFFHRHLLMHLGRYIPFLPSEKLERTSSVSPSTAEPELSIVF
Summary of the method: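 K562 leukemia myelogenic blast cells transfected with human CCR3 (hCCR3-C1). Binding of the radioligand 125I-eotaxin-1 was measured in a scintillation proximity format. Controls: specific binding with no displacer added, and nonspecific binding with unlabeled eotaxin or test compound added. Bound radioactivity was counted by scintillation. Ki was obtained by iterative fitting of the data to a law-of-mass-action model.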

| Structure (SMILES) | Ki [nM] |
| --- | --- |
| CN1CCN(C(CNC(=O)Nc2cc(Cl)cc(Cl)c2)c2ccc(C(F)(F)F)cc2)CC1 (stereo not given) | 5180 |
| CN1CCN(C(CNCCc2ccccc2)c2ccc(C(F)(F)F)cc2)CC1 (stereo not given) | 4730 |
| COc1ccccc1CC(=O)NCC(c1ccccc1OC)N1CCN(c2ccccc2)CC1 (stereo not given) | 6000 |
| COc1ccc(C(CNCCc2cc(Cl)cc(Cl)c2)N2CCN(C3CCCCC3)CC2)cc1 (stereo not given) | 62 |
| CN1CCN(C(CNCCc2ccccc2)c2ccccc2)CC1 (stereo not given) | 21800 |
| Cc1ccc(CCNCC(c2ccccc2)N2CCN(C)CC2)cc1 (stereo not given) | 11600 |
| COc1ccc(C(CNCCc2ccc(C)cc2)N2CCN(C3CCCCC3)CC2)cc1 (stereo not given) | 914 |
| Fc1ccc(CCNCC(c2ccc(C(F)(F)F)cc2)N2CCN(c3ccccc3)CC2)cc1 (stereo not given) | 1200 |
| COc1ccccc1CCNCC(c1ccc(C(F)(F)F)cc1)N1CCN(C2CCCCC2)CC1 (stereo not given) | 118 |
| CC(C)(C)c1ccc(CCNCC(c2ccc(C(C)(C)C)cc2)N2CCN(C3CCCCC3)CC2)cc1 (stereo not given) | 349 |
| COc1ccc(CCNCC(c2ccc(C(F)(F)F)cc2)N2CCN(c3ccccc3)CC2)cc1 (stereo not given) | 393 |
| FC(F)(F)c1ccc(C(CNCCc2cc(Cl)cc(Cl)c2)N2CCN(C3CCCCC3)CC2)cc1 (stereo not given) | 129 |
| COc1ccccc1CCNCC(c1ccc(C(C)(C)C)cc1)N1CCN(C2CCCCC2)CC1 (stereo not given) | 216 |
| CN(C)c1ccc(C(CNCCc2ccc(C(F)(F)F)cc2)N2CCN(c3ccccc3)CC2)cc1 (stereo not given) | 1670 |
| COc1ccc(C(CNCCc2ccc(F)cc2)N2CCN(C)CC2)cc1 (stereo not given) | 11700 |
| O=C(Cc1cc(Cl)cc(Cl)c1)NCC(c1ccccc1)N1CCN(C2CCCCC2)CC1 (stereo not given) | 62500 |
| Cc1ccc(CCNCC(c2ccc(N(C)C)cc2)N2CCN(c3ccccc3)CC2)cc1 (stereo not given) | 435 |
| CN(C)c1ccc(CCNCC(c2ccc(C(F)(F)F)cc2)N2CCN(C3CCCCC3)CC2)cc1 (stereo not given) | 1080 |
| Cc1ccc(NC(=O)NCC(c2ccccc2)N2CCN(C3CCCCC3)CC2)cc1 (stereo not given) | 5390 |
| CN(C)c1ccc(C(CNC(=O)Cc2ccc(C(F)(F)F)cc2)N2CCN(c3ccccc3)CC2)cc1 (stereo not given) | 34900 |
| FC(F)(F)c1ccc(CCNCC(c2ccc(C(F)(F)F)cc2)N2CCN(C3CCCCC3)CC2)cc1 (stereo not given) | 782 |

| Structure (SMILES) | Ki [nM] |
| --- | --- |
| O=C(NCC(c1ccccc1)N1CCN(C2CCCCC2)CC1)Nc1ccc(F)cc1 (stereo not given) | 6360 |
| COc1ccccc1NC(=O)NCC(c1ccc(C(F)(F)F)cc1)N1CCN(C2CCCCC2)CC1 (stereo not given) | 3650 |
| COc1ccc(C(CNC(=O)Nc2ccc(F)cc2)N2CCN(C3CCCCC3)CC2)cc1 (stereo not given) | 1030 |
| COc1ccc(C(CNC(=O)Nc2ccc(C(F)(F)F)cc2)N2CCN(C3CCCCC3)CC2)cc1 (stereo not given) | 1530 |
| FC(F)(F)c1ccc(CCNCC(c2ccccc2)N2CCN(C3CCCCC3)CC2)cc1 (stereo not given) | 1310 |
| CN(C)c1ccc(CCNCC(c2ccccc2)N2CCN(c3ccccc3)CC2)cc1 (stereo not given) | 1770 |
| Cc1ccc(CC(=O)NCC(c2ccccc2)N2CCN(c3ccccc3)CC2)cc1 (stereo not given) | 26900 |
| O=C(NCC(c1ccccc1)N1CCN(C2CCCCC2)CC1)Nc1cc(Cl)cc(Cl)c1 (stereo not given) | 1250 |
| Clc1cc(Cl)cc(CCNCC(c2ccccc2)N2CCN(C3CCCCC3)CC2)c1 (stereo not given) | 80 |
| COc1ccc(CCNCC(c2ccc(C(C)(C)C)cc2)N2CCN(c3ccccc3)CC2)cc1 (stereo not given) | 768 |
| CC(C)(C)c1ccc(C(CNC(=O)Cc2ccccc2)N2CCN(c3ccccc3)CC2)cc1 (stereo not given) | 11200 |
| Cc1cc(C)cc(NC(=O)NCC(CC(C)C)N2CCN(c3ccc(Cl)c(Cl)c3)CC2)c1 (stereo not given) | 313 |
| COc1ccccc1CCNCC(c1ccc(C(C)(C)C)cc1)N1CCN(c2ccccc2)CC1 (stereo not given) | 488 |
| COc1ccccc1CCNCC(c1ccccc1OC)N1CCN(c2ccccc2)CC1 (stereo not given) | 1580 |
| COc1ccccc1C(CNCCc1cc(Cl)cc(Cl)c1)N1CCN(C2CCCCC2)CC1 (stereo not given) | 344 |
| COc1ccccc1CC(=O)NCC(c1ccc(C(C)(C)C)cc1)N1CCN(c2ccccc2)CC1 (stereo not given) | 8850 |
| CN(C)c1ccc(CCNCC(c2ccc(C(F)(F)F)cc2)N2CCN(c3ccccc3)CC2)cc1 (stereo not given) | 605 |
| CN1CCN(C(CNC(=O)Nc2cc(Cl)cc(Cl)c2)c2ccc(N(C)C)cc2)CC1 (stereo not given) | 3810 |
| FC(F)(F)c1ccc(C(CNCCc2ccccc2)N2CCN(C3CCCCC3)CC2)cc1 (stereo not given) | 484 |
| CN1CCN(C(CNCCc2ccc(C(F)(F)F)cc2)c2ccccc2)CC1 (stereo not given) | 8970 |

Second part, the compound after the results:

| Ki [nM] | Structure (SMILES) |
| --- | --- |
| 895 | Fc1ccc(CCNCC(c2ccc(C(F)(F)F)cc2)N2CCN(C3CCCCC3)CC2)cc1 (stereo not given) |
| 224 | CC(C)(C)c1ccc(C(CNCCc2cc(Cl)cc(Cl)c2)N2CCN(C3CCCCC3)CC2)cc1 (stereo not given) |
| 1980 | COc1ccc(NC(=O)NCC(c2ccc(C(C)(C)C)cc2)N2CCN(C3CCCCC3)CC2)cc1 (stereo not given) |
| 1070 | Cc1ccc(NC(=O)NCC(c2ccc(C(F)(F)F)cc2)N2CCN(C3CCCCC3)CC2)cc1 (stereo not given) |
| 5550 | O=C(NCC(c1ccccc1)N1CCN(c2ccccc2)CC1)Nc1ccc(F)cc1 (stereo not given) |
| 1120 | CC(C)(C)c1ccc(C(CNC(=O)Nc2ccc(F)cc2)N2CCN(C3CCCCC3)CC2)cc1 (stereo not given) |
| 312 | CN(C)c1ccc(CCNCC(c2ccc(C(C)(C)C)cc2)N2CCN(C3CCCCC3)CC2)cc1 (stereo not given) |
| 296 | CC(C)CC(CNC(=O)Nc1cc(Cl)cc(Cl)c1)N1CCN(C2CCCCC2)CC1 (stereo not given) |
| 350 | CC(C)(C)c1ccc(C(CNCCc2ccccc2)N2CCN(C3CCCCC3)CC2)cc1 (stereo not given) |
| 910 | COc1ccc(C(CNC(=O)Nc2ccc(C(C)(C)C)cc2)N2CCN(C3CCCCC3)CC2)cc1 (stereo not given) |
| 179 | Cc1ccc(NC(=O)NCC(CC(C)C)N2CCN(c3ccc(Cl)c(Cl)c3)CC2)cc1 (stereo not given) |
| 316 | Cc1ccc(NC(=O)NCC(c2ccc(-c3ccccc3)cc2)N2CCN(C3CCCCC3)CC2)cc1 (stereo not given) |
| 346 | COc1ccc(CCNCC(c2ccc(C(C)(C)C)cc2)N2CCN(C3CCCCC3)CC2)cc1 (stereo not given) |
| 830 | COc1ccc(C(CNC(=O)Nc2cc(Cl)cc(Cl)c2)N2CCN(C3CCCCC3)CC2)cc1 (stereo not given) |
| 987 | CN(C)c1ccc(C(CNC(=O)Nc2cc(Cl)cc(Cl)c2)N2CCN(C3CCCCC3)CC2)cc1 (stereo not given) |
| 3540 | COc1ccccc1C(CNC(=O)Nc1ccc(C)cc1)N1CCN(c2ccccc2)CC1 (stereo not given) |
| 1110 | O=C(NCC(c1ccc(C(F)(F)F)cc1)N1CCN(C2CCCCC2)CC1)Nc1ccc(F)cc1 (stereo not given) |
| 7750 | CN1CCN(C(CNC(=O)Nc2ccc(F)cc2)c2ccc(N(C)C)cc2)CC1 (stereo not given) |
| 10700 | Cc1ccc(NC(=O)NCC(c2ccc(C(F)(F)F)cc2)N2CCN(C)CC2)cc1 (stereo not given) |
| 9830 | COc1ccc(NC(=O)NCC(c2ccccc2)N2CCN(C3CCCCC3)CC2)cc1 (stereo not given) |
| 3350 | COc1ccccc1NC(=O)NCC(c1ccc(C(F)(F)F)cc1)N1CCN(C)CC1 (stereo not given) |
| 832 | CC(C)(C)c1ccc(CCNCC(c2ccc(C(F)(F)F)cc2)N2CCN(C3CCCCC3)CC2)cc1 (stereo not given) |
| 40200 | COc1ccc(C(CNC(=O)Cc2ccccc2)N2CCN(c3ccccc3)CC2)cc1 (stereo not given) |
| 2250 | COc1ccc(C(CNC(=O)Nc2ccc(C)cc2)N2CCN(C3CCCCC3)CC2)cc1 (stereo not given) |
| 8020 | Cc1ccc(NC(=O)NCC(c2ccccc2)N2CCN(c3ccccc3)CC2)cc1 (stereo not given) |

| Ki [nM] | Structure (SMILES) |
| --- | --- |
| 1720 | CN(C)c1ccc(NC(=O)NCC(c2ccc(C(C)(C)C)cc2)N2CCN(C3CCCCC3)CC2)cc1 (stereo not given) |
| 932 | O=C(NCC(c1ccc(C(F)(F)F)cc1)N1CCN(C2CCCCC2)CC1)Nc1cc(Cl)cc(Cl)c1 (stereo not given) |
| 231 | CC(C)(C)c1ccc(C(CNCCc2ccc(C(F)(F)F)cc2)N2CCN(C3CCCCC3)CC2)cc1 (stereo not given) |
| 5380 | COc1ccccc1C(CNC(=O)Nc1ccc(F)cc1)N1CCN(C2CCCCC2)CC1 (stereo not given) |
| 897 | COc1ccccc1C(CNC(=O)Nc1cc(Cl)cc(Cl)c1)N1CCN(C2CCCCC2)CC1 (stereo not given) |
| 972 | CC(C)(C)c1ccc(C(CNC(=O)Nc2ccc(C(F)(F)F)cc2)N2CCN(C3CCCCC3)CC2)cc1 (stereo not given) |
| 1710 | COc1ccc(NC(=O)NCC(c2ccc(C(F)(F)F)cc2)N2CCN(C3CCCCC3)CC2)cc1 (stereo not given) |
| 10300 | CC(C)(C)c1ccc(C(CNC(=O)Cc2ccc(C(F)(F)F)cc2)N2CCN(C3CCCCC3)CC2)cc1 (stereo not given) |
| 1130 | CC(C)(C)c1ccc(C(CNC(=O)Nc2ccccc2)N2CCN(C3CCCCC3)CC2)cc1 (stereo not given) |
| 479 | O=C(NCC(c1ccc(C(F)(F)F)cc1)N1CCN(C2CCCCC2)CC1)Nc1ccccc1 (stereo not given) |
| 2050 | CC(C)(C)c1ccc(NC(=O)NCC(c2ccc(C(C)(C)C)cc2)N2CCN(C3CCCCC3)CC2)cc1 (stereo not given) |
| 477 | COc1ccc(CCNCC(c2ccc(C(F)(F)F)cc2)N2CCN(C3CCCCC3)CC2)cc1 (stereo not given) |
| 517 | Cc1cc(C)cc(CCNCC(c2ccc(-c3ccccc3)cc2)N2CCN(C3CCCCC3)CC2)c1 (stereo not given) |
| 545 | Cc1ccc(CCNCC(c2ccc(C(F)(F)F)cc2)N2CCN(C3CCCCC3)CC2)cc1 (stereo not given) |
| 14800 | COc1ccc(NC(=O)NCC(c2ccc(C(F)(F)F)cc2)N2CCN(c3ccccc3)CC2)cc1 (stereo not given) |
| 1310 | O=C(NCC(c1ccc(C(F)(F)F)cc1)N1CCN(C2CCCCC2)CC1)Nc1ccc(C(F)(F)F)cc1 (stereo not given) |
| 50 | COc1ccc(C(CNCCc2cc(C)cc(C)c2)N2CCN(C3CCCCC3)CC2)cc1 (stereo not given) |
| 629 | COc1ccc(C(CNCCc2ccc(C(C)(C)C)cc2)N2CCN(C3CCCCC3)CC2)cc1 (stereo not given) |
| 1460 | O=C(NCC(c1ccccc1)N1CCN(C2CCCCC2)CC1)Nc1ccc(C(F)(F)F)cc1 (stereo not given) |
| 929 | COc1ccc(C(CNCCc2ccc(C(F)(F)F)cc2)N2CCN(C3CCCCC3)CC2)cc1 (stereo not given) |
| 429 | CC(C)CC(CNC(=O)Nc1ccc(Cl)cc1)N1CCN(C2CCCCC2)CC1 (stereo not given) |
| 1040 | COc1ccc(C(CNCCc2ccccc2)N2CCN(C3CCCCC3)CC2)cc1 (stereo not given) |
| 597 | COc1ccc(C(CNCCc2ccc(C)cc2)N2CCN(c3ccccc3)CC2)cc1 (stereo not given) |
| 326 | Cc1cc(C)cc(NC(=O)NCC(c2ccc(-c3ccccc3)cc2)N2CCN(C3CCCCC3)CC2)c1 (stereo not given) |
